Bioassay records from PubChem.
p97 inhibitor: inhibitors of human p97 ATPase, primary screen, biochemical; Transitional endoplasmic reticulum ATPase (Homo sapiens), P55072; recombinant p97 ATPase, Kinase-Glo ATP luminescence, 3 h; inhibition, % at 8 µM; hit rate 0.42% among 220,000; AID 1481, 2009; in the data active = inhibition above about 15%
CHOP UPR activ: activators of apoptotic CHOP UPR arm, primary screen, cell-based, CHO-CHOP luciferase reporter, luminescence, uHTS | hit rate 0.34% among 330,000 | AID 449763, 2010 | UPR activation; percent of tunicamycin response over DMSO baseline | activation, % at 10 µM;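 active = at 10 µM dose, activation of 40% or more, normalized to positive control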
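Assay system: CHO-CHOP cells, stable luciferase reporter of PERK-eIF2a-CHOP signalling / Buffer or medium: F12 plus 10% serum / Compound dosing: one dose, 10 µM in 0.5% DMSO / Times: 6 h compound treatment, 37 °C / Technique: luciferase luminescence / Read-out: % reporter activation, DMSO baseline versus tunicamycin full activation / Benchmarks: tunicamycin and DMSO controls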
M18AAP inhibitor: PfM18AAP inhibitors, malaria aminopeptidase, primary screen, biochemical, QFRET, recombinant enzyme | H-Glu-NHMec fluorogenic cleavage | AID 1822, 2009 | M18 aspartyl aminopeptidase (Plasmodium falciparum 3D7) | inhibition, % at 7.35 µM | hit rate 1.2% among 290,000;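 active = inhibition above the campaign mean inhibition over all tested compounds plus 3 SD, cut at about 28% in these data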
CHOP inh: inhibitors of CHOP promoter induction, primary screen, cell-based, unfolded protein response, luciferase reporter; CHO-K1 CHOP-promoter luciferase, tunicamycin-induced, 15-18 h; inhibition, % at 10 µM; hit rate 3.8% among 220,000;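 active = compounds that reduced the stress-induced luciferase reporter signal by more than about 70% of percent inhibition, limit read from the data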
XBP1 UPR activ: activators of adaptive XBP1 UPR arm, primary screen, cell-based, CHO-XBP1 luciferase reporter, luminescence, uHTS. activation, % at 20 µM. IRE1-XBP1 UPR activation; percent of tunicamycin response, DMSO as zero. hit rate 0.33% among 330,000. AID 463104, 2010;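 active = versus positive control, 20 µM dose yields 30% or more activation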
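Test system: CHO-XBP1 luciferase reporter cells | Buffer or medium: Serum-containing F12 medium, 10% FBS | Schedule: 6 h compound exposure at 37 °C, 5% CO2 | Detection: Steady-Glo luciferase glow luminescence, 10 min after reagent addition | Read-out basis: Activation, % of tunicamycin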
HCV NS3 hel inh: inhibitors of HCV NS3 helicase, primary screen, biochemical, Cy5 molecular beacon fluorescence; Hepatitis C virus NS3 helicase; NS3 helicase DNA unwinding; inhibition, % at 10.9 µM; hit rate 0.56% among 290,000; AID 1800, 2009;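 active = inhibition above the mean of all tested compounds plus 3 SD, set per campaign, cut at about 35% in these data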
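Control set: DMSO versus 110 µM thioflavine S; Material: NS3 helicase fragment of HCV; Measured by: Cy5 fluorescence at 0 and 60 min, beacon hairpin quenching; Read-out basis: percent inhibition from t60/t0 fluorescence ratio; Times: reaction time 60 min, 25 °C; Repeats: single replicate; Compound dosing: single dose, 10.9 µM nominal final, DMSO 0.8% final.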
NS3 helicase cf: HCV NS3 helicase inhibitors, retest, confirmation, biochemical, Cy5 molecular beacon fluorescence, triplicate; AID 1943, 2009; shares compounds with HCV NS3 hel inh; NS3 helicase DNA unwinding; hit rate 31% among 1,600; inhibition, % at 10.9 µM;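 active = inhibition above the mean of all tested compounds plus 3 SD, cutoff set per campaign, cut at about 36% in these data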
DNA FID counter: compounds displacing fluorescent DNA intercalator, artefact control for HCV NS3 helicase inhibitor project, biochemical, FID fluorescence, triplicate; inhibition, % at 7.9 µM; hit rate 4% among 1,600; AID 1945, 2009; shares compounds with HCV NS3 hel inh; DNA fluorescent intercalator displacement; in the data active = inhibition above about 37%;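 also: higher means more displacement of ethidium bromide from the DNA hairpin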
Of the large screens only hits and unclear results are named; the others gave an inactive call (follow-up assays come after a bar, where shown). Shown are actives, neighbours in structure and some others; about 4.5% of the full set was active somewhere.

Nc1ccc(S(=O)(=O)NC2(C(F)(F)F)NC(=O)N(c3ccccc3F)C2=O)cc1 (configuration not stated)	none (no result: p97 inhibitor, CHOP inh)
COC(=O)c1ccc(CN2CCN(CC(C)C)C(CCO)C2)cc1 (configuration not stated)	HCV NS3 hel inh 38 | NS3 helicase cf inactive | DNA FID counter inactive
O=C(O)c1ccc(S(=O)(=O)N(CCc2ccccc2)Cc2ccc(Cl)cc2)cc1	HCV NS3 hel inh 45 (no result: p97 inhibitor, CHOP inh) | NS3 helicase cf inactive | DNA FID counter inactive
Cc1ccc2c(c1)c1nnc(SCC(=O)Nc3ccc(N(C)C)cc3)nc1n2CC(=O)O	none (no result: p97 inhibitor, CHOP inh)
CCN1C/C(=C/c2ccc(N3CCOCC3)cc2)C(=O)/C(=C/c2ccc(N3CCOCC3)cc2)C1	HCV NS3 hel inh 51 (no result: CHOP UPR activ, XBP1 UPR activ) | NS3 helicase cf inactive | DNA FID counter inactive
Cc1cccc(N2C(S)=C(C#N)C(=O)NC2c2ccco2)c1 (configuration not stated)	none
O=C(NCC(c1ccco1)N1CCCC1)c1ccc(S(=O)(=O)Nc2ccccc2F)cc1 (configuration not stated)	none (no result: p97 inhibitor, M18AAP inhibitor, CHOP inh, HCV NS3 hel inh)
COc1ccc(OC)c(NC(=O)CN2C(=O)C3(OCCCO3)c3ccccc32)c1	HCV NS3 hel inh 54 | NS3 helicase cf inactive | DNA FID counter inactive
CC(C)C(=O)NCC(c1ccc2c(c1)OCO2)N1CCOCC1 (configuration not stated)	none (no result: p97 inhibitor, CHOP inh)
CC12CCCCC1NS(=O)(=O)OC2 (configuration not stated)	HCV NS3 hel inh 41 (no result: p97 inhibitor, CHOP inh) | NS3 helicase cf inactive | DNA FID counter inactive
O=C(COc1ccc2ccccc2c1)N[C@@H](C(=O)O)c1ccc(O)cc1	HCV NS3 hel inh 43 (no result: p97 inhibitor, CHOP inh) | NS3 helicase cf inactive | DNA FID counter inactive
COc1ccccc1NS(=O)(=O)c1cc(NC(=O)c2cccs2)ccc1N1CCCCC1	none
Cc1cc(O)c(C(=O)/C=C/c2ccccc2)c(=O)o1	HCV NS3 hel inh 43 (no result: p97 inhibitor, CHOP inh) | NS3 helicase cf inactive | DNA FID counter inactive
CC1=NOC(=O)/C1=C\c1ccc(-c2ccc(Br)cc2)o1	none (no result: CHOP UPR activ, XBP1 UPR activ)
CCCc1cc(=O)oc2cc(C)cc(OC(C)C(=O)NCC3CCC(C(=O)O)CC3)c12 (configuration not stated)	HCV NS3 hel inh 38 (no result: p97 inhibitor, CHOP inh) | NS3 helicase cf inactive | DNA FID counter inactive
Cn1c(N)c(C(=O)CSc2nn(-c3ccccc3)c(=S)s2)c(=O)n(C)c1=O	none (no result: p97 inhibitor, M18AAP inhibitor, CHOP inh, HCV NS3 hel inh)
CCCN(C(=O)CSc1n[nH]c(-c2ccc(OC)cc2)n1)c1c(N)n(Cc2ccccc2)c(=O)[nH]c1=O	none (no result: p97 inhibitor, M18AAP inhibitor, CHOP inh, HCV NS3 hel inh)
O=C(O)CCCNc1ccc(S(=O)(=O)N2CCCCC2)cc1	none
CC(C(=O)O)N1C(=O)C2C3CC(C2C1=O)C1C(c2ccccc2)c2sc(=O)[nH]c2SC31 (configuration not stated)	HCV NS3 hel inh 75 | NS3 helicase cf inactive | DNA FID counter inactive
O=C(O)c1cc(/C=C/C(=O)c2cc(F)ccc2O)c2c(c1)COCO2	HCV NS3 hel inh 49 | NS3 helicase cf 52 | DNA FID counter inactive
O=C(Nc1nnc(-c2ccc3c(c2)CCCC3)o1)c1ccccc1Cl	HCV NS3 hel inh 49 | NS3 helicase cf inactive | DNA FID counter inactive
Cc1ccc(-c2ccc(C3C(C#N)=C(N)Oc4n[nH]c(C)c43)o2)cc1 (configuration not stated)	HCV NS3 hel inh 40 | NS3 helicase cf inactive | DNA FID counter inactive
Cc1ccc(-c2c[n+](Cc3ccc(Cl)cc3)c3n2CCC3)cc1	none
Cc1ccc(OCC(=O)N2CCN(C(=O)CCC3CCCC3)CC2)cc1	none
